Data on six molecules can be found in ChEMBL document CHEMBL1134741, “Synthesis and preliminary pharmacological evaluation of coumestans with different patterns of oxygenation” (Bioorg Med Chem Lett, 2001).

Assay [1] relates to P06732. Description: (§1) Concentration required to antagonise the creatine kinase release induced by Bothrops jararacussu venom. It counts as functional.
The species named for assay [2] is Rattus norvegicus. The assay can be described thus: Tested for the inhibitory activity against rat kidney Na+, K+-ATPase. It counts as functional. A digest of the protocol: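 Na+,K+-ATPase was taken from partially purified rat kidney microsomes. Inhibition was measured by phosphate release (Fiske–Subbarow) using 1.2 mM ATP.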
In assay [3] the target is GABA-A receptor; anion channel. The assay can be described thus: Inhibition of [3H]flunitrazepam binding to rat brain synaptosomes. In kind it is subcellular. Summed up:
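Crude rat brain synaptosomes (200 µg protein; cerebellum and brainstem removed) were incubated with 0.2 nM [3H]-flunitrazepam in buffered Krebs solution for 90 min at 4 °C.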

In assay [4] the target is T1, Polyunsaturated fatty acid 5-lipoxygenase (Homo sapiens, UniProt P09917).
T1 sequence (P09917 whole entry): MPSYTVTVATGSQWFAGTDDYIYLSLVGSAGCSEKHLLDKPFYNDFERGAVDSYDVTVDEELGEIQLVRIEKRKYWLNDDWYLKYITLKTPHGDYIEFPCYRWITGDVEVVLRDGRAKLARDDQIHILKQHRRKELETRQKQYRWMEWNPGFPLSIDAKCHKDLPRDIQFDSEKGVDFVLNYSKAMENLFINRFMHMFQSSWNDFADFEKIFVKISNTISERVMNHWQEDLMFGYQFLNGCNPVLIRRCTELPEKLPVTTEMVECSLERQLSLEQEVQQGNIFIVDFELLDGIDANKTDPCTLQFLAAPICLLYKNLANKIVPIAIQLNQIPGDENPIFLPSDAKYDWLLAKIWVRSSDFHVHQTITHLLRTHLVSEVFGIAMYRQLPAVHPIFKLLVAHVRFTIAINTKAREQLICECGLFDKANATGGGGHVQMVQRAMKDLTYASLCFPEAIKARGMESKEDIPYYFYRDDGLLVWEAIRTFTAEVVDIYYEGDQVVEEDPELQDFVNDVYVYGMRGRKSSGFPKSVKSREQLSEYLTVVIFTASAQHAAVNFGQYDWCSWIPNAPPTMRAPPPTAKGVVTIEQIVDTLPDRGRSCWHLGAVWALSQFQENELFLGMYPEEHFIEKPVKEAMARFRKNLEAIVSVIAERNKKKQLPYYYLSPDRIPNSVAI
The assay can be described thus: Tested for the inhibitory activity against 5-lipoxygenase.

The subject of assay [5] is Bothrops jararacussu. The description is as §1. It counts as functional, organism-based.
Assay [6] can be described thus: Tested for antimyotoxic activity of the compound. In kind it is functional.

Chain of P06732 (P06732 whole entry): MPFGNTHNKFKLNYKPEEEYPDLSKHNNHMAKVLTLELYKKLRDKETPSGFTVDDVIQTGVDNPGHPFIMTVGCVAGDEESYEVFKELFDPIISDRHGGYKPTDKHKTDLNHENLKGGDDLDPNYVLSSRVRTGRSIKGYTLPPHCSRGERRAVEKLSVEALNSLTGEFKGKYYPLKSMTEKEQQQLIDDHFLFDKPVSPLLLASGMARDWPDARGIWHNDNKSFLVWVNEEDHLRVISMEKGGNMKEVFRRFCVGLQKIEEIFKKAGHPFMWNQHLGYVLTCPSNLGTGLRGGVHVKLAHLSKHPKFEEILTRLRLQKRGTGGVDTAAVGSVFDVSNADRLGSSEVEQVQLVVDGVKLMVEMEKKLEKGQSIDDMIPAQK

In assay [1], `O=c1oc2cc(O)ccc2c2oc3cc4c(cc3c12)OCO4` registered a Concentration of 30 µM.

For `O=c1oc2cc(O)ccc2c2oc3cc(O)c(O)cc3c12`, the Concentration in assay [1] amounted to 30 µM.

On to `COc1cc2oc3c4ccc(O)cc4oc(=O)c3c2cc1O`, for which the Concentration in assay [1] amounted to 30 µM.

The molecule `COc1cc2oc(=O)c3c4cc(OC)c(O)cc4oc3c2cc1O` yielded a Concentration in assay [1] of 30 µM.

`COc1cc(O)c2c(c1)oc(=O)c1c3cc(O)c(O)cc3oc21` [WEDELOLACTONE]: the IC50 in assay [2] is 0.7 µM; in assay [3], 2 µM; in assay [4], 2.5 µM.

In assay [5], `COc1cc2oc(=O)c3c4cc(O)c(O)cc4oc3c2cc1O` displayed a Concentration of 30 µM. Besides, the half-maximal inhibitory concentration (IC50) in assay [2] is 0.5 µM; in assay [3], greater than 100 µM; in assay [6], 1 µM.

The IC50 is the concentration at which inhibition is half-maximal. Low readings indicate greater potency in that assay, high ones weaker potency in that assay.
